One block for each molecule: values may come before it.
Legend:
Manca = experiment: Compound was evaluated for inhibition of tumor cell growth in Manca human lymphoma cell line; type: functional, cell-based; conditions: read-out: I50
MCF7 = experiment: Compound was evaluated for inhibition of tumor cell growth in MCF-7 cell line; type: functional, cell-based; conditions: Homo sapiens, read-out: I50
Outline: (§1)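 Cells were grown in folate-free RPMI 1640 with 10% dialyzed FCS and 20 nM leucovorin, seeding SW480 at 8000 and MCF-7 at 10000 cells/well. After 24 h at 37 °C and 5% CO₂, drug diluted in leucovorin-free medium was added to triplicate wells for 96 h. Growth was read by MTT reduction (1 h), followed by DMSO solubilization and absorbance.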

SW480 = experiment: Compound was evaluated for inhibition of tumor cell growth in SW/480 cell line; type: functional, cell-based; conditions: Homo sapiens, read-out: I50; outline: as §1
Thymidylate synthase [1] = target: Thymidylate synthase (Escherichia coli, UniProt C3SWJ7); experiment: Compound was evaluated for the inhibition of Escherichia coli Thymidylate Synthase; conditions: read-out: I50
Chain of Thymidylate synthase (Escherichia coli, UniProt C3SWJ7) (C3SWJ7 whole entry): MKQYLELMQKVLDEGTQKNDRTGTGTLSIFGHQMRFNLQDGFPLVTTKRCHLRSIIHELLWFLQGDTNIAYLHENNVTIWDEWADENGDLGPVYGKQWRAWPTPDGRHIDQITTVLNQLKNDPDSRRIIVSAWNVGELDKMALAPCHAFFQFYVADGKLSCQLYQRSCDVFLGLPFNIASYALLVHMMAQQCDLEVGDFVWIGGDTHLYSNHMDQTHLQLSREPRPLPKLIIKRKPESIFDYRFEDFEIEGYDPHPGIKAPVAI

Thymidylate synthase [2] = target: Thymidylate synthase (Homo sapiens, UniProt P04818); experiment: Compound was evaluated for the inhibition of human Thymidylate Synthase; conditions: read-out: I50
Chain of Thymidylate synthase (Homo sapiens, UniProt P04818) (P04818 whole entry): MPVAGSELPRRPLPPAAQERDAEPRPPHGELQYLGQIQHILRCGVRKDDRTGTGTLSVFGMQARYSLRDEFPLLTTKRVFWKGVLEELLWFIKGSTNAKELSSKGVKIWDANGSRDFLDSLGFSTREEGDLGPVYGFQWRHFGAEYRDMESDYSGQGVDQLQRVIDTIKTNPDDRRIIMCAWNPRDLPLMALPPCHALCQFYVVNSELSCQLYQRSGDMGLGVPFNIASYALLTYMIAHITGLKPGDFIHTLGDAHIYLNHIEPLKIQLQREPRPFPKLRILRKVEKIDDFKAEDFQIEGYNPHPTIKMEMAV

[3] = It is the ratio of relative maximum velocity to that of apparent kinetic constant
MOLT-4 = experiment: Compound was evaluated for inhibition of MTX influx into MOLT-4 cells; type: functional, cell-based; conditions: Homo sapiens, read-out: I50
Outline: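 MOLT-4 cells were grown in folate-free RPMI-1640 with 10% dialyzed FCS and 20 nM leucovorin, then resuspended in pH 7.4 Tris/bicarbonate buffer with 10 mM DTT at 37 °C. Test compound was added with TLC-purified ³H-MTX at t = 0. Timed aliquots were spun through 1-bromododecane, and pellets were NaOH-extracted and scintillation counted. Rates came from 4–5 linear points at ≤10 min.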

[4] = substrate: C#CCN(Cc1ccc(C(=O)NC(CCC(=O)O)C(=O)O)cc1)Cc1ccc2nc(C)nc(O)c2c1; experiment: Relative maximum velocity of Folyl-polyglutamate synthase (relative to control of 50 uM aminopterin); conditions: Sus scrofa
Outline: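 Substrate activity was measured with partially purified hog liver FPGS, following an earlier published method. Vmax is expressed relative to a control of 50 μM aminopterin that was run in every experiment. Where activity was weak, relative velocity was reported at 200 μM substrate.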

IC50 (MCF7): > 100 µM | IC50 (SW480): > 100 µM | IC50 (Thymidylate synthase [1]): 201 µM | IC50 (Thymidylate synthase [2]): 31 µM | Ratio [3]: 1.9
Molecule: C#CCN(Cc1ccc(C(=O)NC(CCC(=O)O)C(=O)O)cc1)Cc1ccc2nc(N)nc(O)c2c1 (stereo unspecified)
IC50 (Manca): > 80 µM

Ratio [3]: 32.1
Molecule: Nc1nc(O)c2c(n1)NCC(CNc1ccc(C(=O)N[C@@H](CCC(=O)O)C(=O)O)cc1)N2 (stereo partly specified)

IC50 (MOLT-4): 1.5 µM | IC50 (MCF7): 0.007 µM | IC50 (SW480): 0.05 µM | IC50 (Thymidylate synthase [1]): 0.045 µM | IC50 (Thymidylate synthase [2]): 0.01 µM | Ratio [3]: 1.33
Molecule: C#CCN(Cc1ccc2nc(C)nc(O)c2c1)c1ccc(C(=O)NC(CCC(=O)O)C(=O)O)cc1 (stereo unspecified)
IC50 (Manca): 0.013 µM

IC50 (MOLT-4): 4.5 µM | IC50 (MCF7): 22 µM | IC50 (SW480): > 100 µM | IC50 (Thymidylate synthase [2]): 0.74 µM | Ratio [3]: 0.38
Molecule: C#CCN(Cc1ccc(C(=O)NC(CCC(=O)O)C(=O)O)cc1)Cc1ccc2ccnc(O)c2c1 (stereo unspecified)
IC50 (Manca): 9 µM

IC50 (MOLT-4): 3.5 µM
Molecule: Nc1nc(=O)c2c([nH]1)NCC(CNc1ccc(C(=O)N[C@H](CCC(=O)O)C(=O)O)cc1)N2C=O (stereo partly specified)

IC50 (MOLT-4): 28 µM | IC50 (MCF7): 0.8 µM | IC50 (SW480): 0.8 µM
Molecule: C#CCN(Cc1ccc2[nH]c(N)nc(=O)c2c1)c1ccc(C(=O)NC(CCC(=O)O)C(=O)O)cc1 (stereo unspecified)
IC50 (Manca): 0.56 µM

IC50 (MOLT-4): 4.5 µM | IC50 (MCF7): > 100 µM | IC50 (SW480): > 100 µM | IC50 (Thymidylate synthase [1]): 1.88 µM | IC50 (Thymidylate synthase [2]): 24 µM
Molecule: C#CCN(Cc1ccc2c(c1)C(=O)C[C@H](C)N2)c1ccc(C(=O)NC(CCC(=O)O)C(=O)O)cc1 (stereo partly specified)

IC50 (MOLT-4): > 100 µM | Ratio [3]: 0.77
Molecule: Nc1nc(=O)c2nc(CNc3ccc(C(=O)N[C@@H](CCC(=O)O)C(=O)O)cc3)cnc2[nH]1 [FOLIC ACID]

IC50 (SW480): > 50 µM | IC50 (Thymidylate synthase [2]): 1.4 µM
Molecule: C#CCN(Cc1ccc(C(=O)NC(CCC(=O)O)C(=O)O)cc1)Cc1ccc2c(c1)C(=O)CC(C)=N2 (stereo unspecified)
IC50 (Manca): > 600 µM

IC50 (MOLT-4): 7 µM | IC50 (MCF7): > 100 µM | IC50 (SW480): > 100 µM | IC50 (Thymidylate synthase [1]): 515 µM | IC50 (Thymidylate synthase [2]): 83 µM | Ratio [3]: 2.01
Molecule: C#CCN(Cc1ccc(C(=O)NC(CCC(=O)O)C(=O)O)cc1)Cc1ccc2nc(C)nc(O)c2c1 (stereo unspecified)

IC50 (MOLT-4): 1.4 µM
Molecule: CN(Cc1cnc2nc(N)nc(N)c2n1)c1ccc(C(=O)N[C@@H](CCC(=O)O)C(=O)O)cc1 [METHOTREXATE]

IC50 (SW480): 0.6 µM | IC50 (Thymidylate synthase [1]): 1.5 µM | IC50 (Thymidylate synthase [2]): 0.43 µM
Molecule: C#CCN(Cc1ccc2c(c1)C(=O)N[C@H](C)N2)c1ccc(C(=O)NC(CCC(=O)O)C(=O)O)cc1 (stereo partly specified)

B1: Folylpolyglutamate synthase, mitochondrial (Homo sapiens), Q05932 (protein)
chain: MSRARSHLRAALFLAAASARGITTQVAARRGLSAWPVPQEPSMEYQDAVRMLNTLQTNAGYLEQVKRQRGDPQTQLEAMELYLARSGLQVEDLDRLNIIHVTGTKGKGSTCAFTECILRSYGLKTGFFSSPHLVQVRERIRINGQPISPELFTKYFWRLYHRLEETKDGSCVSMPPYFRFLTLMAFHVFLQEKVDLAVVEVGIGGAYDCTNIIRKPVVCGVSSLGIDHTSLLGDTVEKIAWQKGGIFKQGVPAFTVLQPEGPLAVLRDRAQQISCPLYLCPMLEALEEGGPPLTLGLEGEHQRSNAALALQLAHCWLQRQDRHGAGEPKASRPGLLWQLPLAPVFQPTSHMRLGLRNTEWPGRTQVLRRGPLTWYLDGAHTASSAQACVRWFRQALQGRERPSGGPEVRVLLFNATGDRDPAALLKLLQPCQFDYAVFCPNLTEVSSTGNADQQNFTVTLDQVLLRCLEHQQHWNHLDEEQASPDLWSAPSPEPGGSASLLLAPHPPHTCSASSLVFSCISHALQWISQGRDPIFQPPSPPKGLLTHPVAHSGASILREAAAIHVLVTGSLHLVGGVLKLLEPALSQ
Vmax [4]: 138%

From ChEMBL document CHEMBL1125864, “Folate analogues. 35. Synthesis and biological evaluation of 1-deaza, 3-deaza, and bridge-elongated analogues of N10-propargyl-5,8-dideazafolic acid” (J Med Chem, 1991)
